These results are taken from ChEMBL document CHEMBL1811823, “Quinazolinone linked pyrrolo[2,1-c][1,4]benzodiazepine (PBD) conjugates: Design, synthesis and biological evaluation as potential anticancer agents” (2010).

The source made the active and inactive calls. The calls are words filed in the database; no cut-off is given here.

Broadly, the GI50 is the concentration that inhibits growth by half. In general, ΔTm refers to the change in melting temperature against a reference sample.

The subject of experiment [1] is PC-3. The experiment is described as follows: Growth inhibition of human PC3 cells after 48 hrs by SRB assay. The conditions noted are these: PC-3, 48 h. Format: functional. The essentials: (§1)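 Cells grown in RPMI 1640 with 10% FBS and 2 mM L-glutamine, plated at densities set by doubling time, pre-incubated 24 h at 37 °C/5% CO2. Drug tested at 0.1, 1, 10 and 100 µM in triplicate wells for 48 h continuous exposure. Cells fixed with cold TCA (final 10%) 60 min at 4 °C, stained with 0.4% SRB, dye eluted in 10 mM Tris. Absorbance read at 540 nm (690 nm reference); percent growth calculated relative to control wells.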

For experiment [2], the system named is ZR-75-1. Kind of experiment: Growth inhibition of human ZR-75-1 cells after 48 hrs by SRB assay. Format: functional. The note with it: ZR-75-1, 48 h. The essentials: (§2)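 SRB assay with 48 h continuous exposure. Cells were grown in RPMI 1640 with 10% FBS and 2 mM L-glutamine and preincubated 24 h at 37 °C, 5% CO2. Compounds were tested at four concentrations (0.1, 1, 10, 100) in triplicate wells. Cells were fixed with cold TCA (10% final) for 60 min at 4 °C, stained 20 min with 0.4% SRB in 1% acetic acid, and the dye eluted with 10 mM Tris. A540 was read against a 690 nm reference. Percent growth is relative to control wells on each plate.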
Background: The SRB assay estimates cell density from bound dye.

Experiment [3] concerns SiHa. Kind of experiment: Growth inhibition of human SiHa cells after 48 hrs by SRB assay. Format: functional. Summed up:
as §2

A short description of experiment [4]: Growth inhibition of human Gurav cells after 48 hrs by SRB assay. Format: functional. The essentials:
as §1

The test system of experiment [5] is A-375. Kind of experiment: Cytotoxicity against human A375 cells assessed as cell viability after 24 hrs by MTT assay. The format is functional. Summed up: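 A375 cells seeded at 10,000/well, incubated overnight, then treated for 24 h. MTT added at 10% of culture volume for 2 h at 37 °C. Formazan dissolved in 20% SDS/50% DMF overnight at 37 °C; absorbance read at 570 nm against a medium blank. Viability expressed as percent of untreated cells.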
Background: Tetrazolium dyes change colour on reduction, which living cells bring about.

For experiment [6], the system named is A-375. The experiment is described as follows: Cell cycle arrest in human A375 cells assessed as decrease in G2/M phase at 4 uM after 24 hrs by propidium iodide staining based flow cytometry. Format: functional. Further details: scale not given: the % may be the effect or the level left. The essentials: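 A375 melanoma cells (DMEM, 10% FCS, 37 °C, 5% CO2) seeded at 5×10^5 per dish and grown 24 h, then exposed to 0–4 µM for 24 h. Harvested with trypsin-EDTA, fixed in ice-cold 70% ethanol, RNase A treated (1 mg/ml, 37 °C, 30 min), stained with propidium iodide and analysed by flow cytometry for phase distribution.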
(A flow cytometer gives signals particle by particle.)

The subject of experiment [7] is A-375. The experiment is described as follows: Inhibition of NF-kappaB signaling in human A375 cells at 4 uM after 24 hrs by Western blot. The format is cell-based. The essentials:
(§3)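 A375 cells (DMEM, 10% FCS, 37 °C, 5% CO2) were treated at 4 µM for 24 h. Lysates were loaded at 30 µg protein/lane on 12% SDS-PAGE and transferred to PVDF. Membranes were blocked 2 h in TBST, incubated with primary antibody overnight at 4 °C (p53 1:100, p27 1:500, NF-κB p65 1:500), then HRP secondary 1 h, with chemiluminescent detection. β-actin was the loading control; untreated and DMSO controls were run.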

The test system of experiment [8] is A-375. Kind of experiment: Induction of apoptosis in human A375 cells assessed as sub-G1 phase accumulation at 4 uM after 24 hrs by propidium iodide staining based flow cytometry. Format: functional. The essentials:
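A375 cells (5×10^5 per 60 mm dish) were grown 24 h, then treated 24 h at 0–4 µM. Cells were harvested with trypsin-EDTA, fixed in ice-cold 70% ethanol for 30 min at 4 °C, treated with RNase A (1 mg/ml) for 30 min at 37 °C, and stained with propidium iodide. Cell-cycle distribution, including the sub-G1 fraction, was measured by flow cytometry. DMSO-exposed cells were the control.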

A short description of experiment [9]: Growth inhibition of human DWD cells after 48 hrs by SRB assay. The format is functional. The essentials:
as §1

Experiment [10] deals with A2780. Kind of experiment: Growth inhibition of human A2780 cells after 48 hrs by SRB assay. The format is functional. The note with it: A2780, 48 h. Summed up: as §1
Experiment [11] relates to COLO 205. Kind of experiment: Growth inhibition of human COLO205 cells after 48 hrs by SRB assay. The format is functional. The conditions noted are these: COLO 205, 48 h. The essentials: as §1
The subject of experiment [12] is A-375. The experiment is described as follows: Increase in cytochrome C release in human A375 cells at 4 uM after 24 hrs by Western blot. Format: functional, cell-based. The essentials: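 Western blot of A375 cell lysates after 24 h exposure at 4 µM, with 30 µg protein/lane on 12% SDS-PAGE and transfer to PVDF. Probed overnight at 4 °C with anti-cytochrome c (1:500), then HRP secondary and chemiluminescence. β-actin was the loading control; untreated and DMSO-only cells served as controls.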

For experiment [13], the system named is A-375. Kind of experiment: Increase in p27 protein expression in human A375 cells at 4 uM after 24 hrs by Western blot. Format: functional, cell-based. The essentials:
as §3

In experiment [14] the test system is A-375. The experiment is described as follows: Increase in p53 protein expression in human A375 cells at 4 uM after 24 hrs by Western blot. The format is functional, cell-based. The essentials:
as §3

Experiment [15] relates to MCF7. Kind of experiment: Growth inhibition of human MCF7 cells after 48 hrs by SRB assay. Format: functional. The note with it: MCF7, 48 h. The essentials:
as §1

Experiment [16] concerns A-375. The experiment is described as follows: Increase in active caspase-3 protein level in human A375 cells at 4 uM after 24 hrs by Western blot. Format: functional, cell-based. Summed up: (§4)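 A375 cells were exposed 24 h at 4 µM. Lysates (30 µg/lane) were run on 12% SDS-PAGE and transferred to PVDF, then probed overnight at 4 °C with anti-cleaved caspase-3 (1:200, detects 21 kDa) or anti-PARP (1:2000, detects 113 and 85 kDa). HRP secondary and chemiluminescence were used. β-tubulin was the loading control; untreated and DMSO controls were included.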

Experiment [17] has as its system KB. The experiment is described as follows: Growth inhibition of human KB cells after 48 hrs by SRB assay. Format: functional. The essentials: as §1
Experiment [18] has as its system A-375. The experiment is described as follows: Increase in active PARP cleavage product (85kDa) level in human A375 cells at 4 uM after 24 hrs by Western blot. Format: functional, cell-based. The essentials: as §4
Experiment [19] concerns HOP-62. Kind of experiment: Growth inhibition of human HOP62 cells after 48 hrs by SRB assay. Format: functional. The conditions noted are these: HOP-62, 48 h. The essentials: as §1
The subject of experiment [20] is A549. The experiment is described as follows: Growth inhibition of human A549 cells after 48 hrs by SRB assay. The format is functional. The note with it: A549, 48 h. The essentials:
as §1

Experiment [21] deals with A-375. Kind of experiment: Decrease in Bcl-2 mRNA expression in human A375 cells at 4 uM after 24 hrs by RT-PCR.
The test system of experiment [22] is Nucleic Acid. Kind of experiment: Binding affinity to calf thymus DNA assessed as change in melting temperature at 20 uM at pH 7 incubated for 18 hrs at 37 degC by thermal denaturation assay. Format: nucleic-acid assay. The conditions noted are these: Bos taurus. Summed up:
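CT-DNA (100 µM in phosphate) with 20 µM ligand, 1:5 [PBD]/[DNA], in 10 mM sodium phosphate/1 mM Na2EDTA buffer pH 7.00. Ligand added from methanol solution; incubated at 37 °C for 0 or 18 h. A260 monitored while heating 1 °C/min over 40–90 °C. Tm taken from d(A260)/dT maxima; ΔTm = Tm(DNA+PBD) − Tm(DNA alone). Values are means of at least three determinations, corrected for methanol cosolvent.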

Regarding `COc1cc2c(cc1OCCCCCOc1ccc3nc(C)n(-c4ccc(F)c(Cl)c4)c(=O)c3c1)N=C[C@@H]1CCCN1C2=O`, the GI50 in experiment [1] is 170 nM; in experiment [2], 150 nM; in [3] it was 170 nM; in experiment [4], under 100 nM; in experiment [9], 130 nM; in experiment [10], 110 nM. The GI50 in [11] was 130 nM; in experiment [15], under 100 nM; in experiment [17] it was 150 nM; in experiment [19], 140 nM; in [20] it was 130 nM. Moreover, the values for the Activity in experiment [5], in experiment [6] and in experiment [8] were 58.72%, 11.92% and 24.1%, respectively. For the same molecule, the inhibition result in experiment [7] is “Active”. Also, the outcome in [12], in experiment [13], in experiment [14], in experiment [16] and in [18] was Active. The “Decrease in Bcl-2 mRNA expression” value in [21] is “Active”. In addition, the ΔTm in experiment [22] was 2.3 °C.
